Each structure is given as a SMILES string. Bounds are passed on as bounds.

The species entered for one series is Homo sapiens. Description: Selectivity index, ratio of IC50 for recombinant human p38-alpha to IC50 for GST-fused recombinant human ALK5. The gist of the method: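 Ratio of p38α IC50 to ALK5 IC50. ALK5 was a human recombinant GST-fusion protein expressed in Sf9 insect cells via baculovirus. p38α was […] human recombinant protein expressed in E. coli and purified on Ni-NTA agarose. Both were run in a radioisotopic ³³P protein kinase assay (³³PanQinase), with casein as the ALK5 substrate and ATF2 as the p38α substrate.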

For series [1], the target named is Mitogen-activated protein kinase 14 (Homo sapiens, UniProt Q16539). Briefly: Inhibition of recombinant human p38-alpha expressed in Escherichia coli using ATF2 as substrate by radioisotope-based assay.
Sequence of Mitogen-activated protein kinase 14 (Q16539 whole entry): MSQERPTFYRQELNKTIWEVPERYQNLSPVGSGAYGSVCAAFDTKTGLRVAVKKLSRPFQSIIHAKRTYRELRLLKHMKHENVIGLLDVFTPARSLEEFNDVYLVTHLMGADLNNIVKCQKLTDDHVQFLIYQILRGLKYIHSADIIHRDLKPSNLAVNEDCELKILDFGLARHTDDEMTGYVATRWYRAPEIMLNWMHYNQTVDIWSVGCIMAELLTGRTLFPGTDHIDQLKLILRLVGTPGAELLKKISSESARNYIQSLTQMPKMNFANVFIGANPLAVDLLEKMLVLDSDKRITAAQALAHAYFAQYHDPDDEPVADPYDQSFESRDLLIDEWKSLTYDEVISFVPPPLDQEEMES
The target of a further series is T1, TGF-beta receptor type-1 (Homo sapiens, UniProt P36897).
T1 sequence (P36897 whole entry): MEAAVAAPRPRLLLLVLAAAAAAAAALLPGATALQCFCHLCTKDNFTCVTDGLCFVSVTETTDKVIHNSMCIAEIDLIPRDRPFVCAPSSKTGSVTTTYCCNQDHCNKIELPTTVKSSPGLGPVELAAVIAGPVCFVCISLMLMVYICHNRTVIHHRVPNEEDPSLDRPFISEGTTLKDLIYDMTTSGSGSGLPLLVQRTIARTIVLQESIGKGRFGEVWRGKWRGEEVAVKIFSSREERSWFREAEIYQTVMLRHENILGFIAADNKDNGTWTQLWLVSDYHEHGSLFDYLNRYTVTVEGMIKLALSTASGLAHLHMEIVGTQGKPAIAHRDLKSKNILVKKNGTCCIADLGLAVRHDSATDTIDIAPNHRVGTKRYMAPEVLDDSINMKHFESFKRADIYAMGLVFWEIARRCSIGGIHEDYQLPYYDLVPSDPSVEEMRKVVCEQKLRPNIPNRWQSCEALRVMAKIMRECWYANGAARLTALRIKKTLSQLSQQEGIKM
Description: Inhibition of GST-fused recombinant human ALK5 expressed in baculovirus-infected insect Sf9 cells using casein as substrate by radioisotope-based assay.

Series [2] can be described thus: Retention time of the compound in rat bile treated with [14C]-EW-7197, po by LC-MS analysis. It is filed as ADME, organism-based.
Series [3] has as its system Plasma. Description: Drug level in rat plasma treated with [14C]-EW-7197, po by LC-MS analysis. The following applies: in vivo. It is filed as ADME, organism-based.
Series [4] can be described thus: Drug level in rat feces treated with [14C]-EW-7197, po by LC-MS analysis. It is filed as ADME, organism-based. The following applies: in vivo.
Series [5] is described as follows: Drug level in rat urine treated with [14C]-EW-7197, po by LC-MS analysis. It is filed as ADME, organism-based. The following applies: in vivo.
Series [6] addresses T2, TGF-beta receptor type-1 (Homo sapiens) (UniProt P36897).
T2 sequence (whole entry): T1 sequence (P36897 whole entry)
Briefly: Potency index, ratio of SB-505124 IC50 to compound IC50 for GST-fused recombinant human ALK5 expressed in baculovirus-infected insect Sf9 cells.

In series [7] the test system is Plasma. Briefly: Retention time of the compound in rat plasma treated with [14C]-EW-7197, po by LC-MS analysis. It is filed as ADME, organism-based.
Series [8] is described as follows: Drug level in rat bile treated with [14C]-EW-7197, po by LC-MS analysis. It is filed as ADME, organism-based. The following applies: in vivo.
A short description of series [9]: Retention time of the compound in rat urine treated with [14C]-EW-7197, po by LC-MS analysis. It is filed as ADME, organism-based.
Series [10] is described as follows: Drug metabolism in po dosed rat urine assessed as formation of 4-([1,2,4]triazolo[1,5-a]pyridin-6-yl)-5-(6-methylpyridin-2-yl)-1H-imidazole-2-carboxylic acid by LC-MS analysis. The following applies: in vivo. It is filed as ADME, organism-based.
Series [11] in a line: Drug metabolism in po dosed rat urine assessed as formation of 4-([1,2,4]triazolo[1,5-a]pyridin-6-yl)-5-(6-methylpyridin-2-yl)-1H-imidazol-2-ol by LC-MS analysis. It is filed as ADME, organism-based. The conditions noted are these: in vivo.
A short description of series [12]: Drug metabolism in po dosed rat urine assessed as formation of (4-([1,2,4]triazolo[1,5-a]pyridin-6-yl)-5-(6-methylpyridin-2-yl)-1H-imidazol-2-yl)methanol by LC-MS analysis. It is filed as ADME, organism-based. The conditions noted are these: in vivo.
Series [13] can be described thus: Drug metabolism in po dosed rat bile assessed as formation of 4-([1,2,4]triazolo[1,5-a]pyridin-6-yl)-5-(6-methylpyridin-2-yl)-1H-imidazole-2-carboxylic acid by LC-MS analysis. It is filed as ADME, organism-based. The conditions noted are these: in vivo.
Series [14] is described as follows: Drug metabolism in po dosed rat feces assessed as formation of (4-([1,2,4]triazolo[1,5-a]pyridin-6-yl)-5-(6-methylpyridin-2-yl)-1H-imidazol-2-yl)methanol by LC-MS analysis. It is filed as ADME, organism-based. The conditions noted are these: in vivo.
Series [15] deals with Plasma. Briefly: Drug metabolism in po dosed rat plasma assessed as formation of 4-([1,2,4]triazolo[1,5-a]pyridin-6-yl)-5-(6-methylpyridin-2-yl)-1H-imidazole-2-carboxylic acid by LC-MS analysis. The conditions noted are these: in vivo. It is filed as ADME, organism-based.
The subject of series [16] is Plasma. Description: Drug metabolism in po dosed rat plasma assessed as formation of 4-([1,2,4]triazolo[1,5-a]pyridin-6-yl)-5-(6-methylpyridin-2-yl)-1H-imidazole-2-carbaldehyde by LC-MS analysis. The following applies: in vivo. It is filed as ADME, organism-based.
Series [17] has as its system Plasma. Description: Retention time of the compound in po dosed rat plasma by LC-MS analysis. The conditions noted are these: in vivo. It is filed as ADME, organism-based.
Series [18] has as its system Plasma. Description: Drug metabolism in po dosed rat plasma assessed as formation of (4-([1,2,4]triazolo[1,5-a]pyridin-6-yl)-5-(6-methylpyridin-2-yl)-1H-imidazol-2-yl)methanol by LC-MS analysis. It is filed as ADME, organism-based. The following applies: in vivo.
Series [19] in a line: Drug metabolism in po dosed rat feces assessed as formation of 4-([1,2,4]triazolo[1,5-a]pyridin-6-yl)-5-(6-methylpyridin-2-yl)-1H-imidazole-2-carbaldehyde by LC-MS analysis. It is filed as ADME, organism-based. The conditions noted are these: in vivo.
Series [20] is described as follows: Drug metabolism in po dosed rat feces assessed as formation of 4-([1,2,4]triazolo[1,5-a]pyridin-6-yl)-5-(6-methylpyridin-2-yl)-1H-imidazole-2-carboxylic acid by LC-MS analysis. It is filed as ADME, organism-based. The conditions noted are these: in vivo.
Series [21] in a line: Drug metabolism in po dosed rat bile assessed as formation of 4-([1,2,4]triazolo[1,5-a]pyridin-6-yl)-5-(6-methylpyridin-2-yl)-1H-imidazole-2-carbaldehyde by LC-MS analysis. It is filed as ADME, organism-based. The following applies: in vivo.

As to `Cc1cccc(-c2nn(CC(=O)Nc3ccccc3)cc2-c2ccc3ncnn3c2)n1`, the Ratio IC50 in the series listed under Homo sapiens was more than 128. For the same molecule, the IC50 in [1] is more than 10 µM; at TGF-beta receptor type-1, 0.078 µM.

Consider `Cc1cccc(-c2[nH]c(CNC(=O)c3ccccc3)nc2-c2ccc3ncnn3c2)n1`, for which the Ratio IC50 in the series listed under Homo sapiens is more than 175. The values for the IC50 (in [1]; at TGF-beta receptor type-1) were more than 10 µM and 0.057 µM, respectively.

Take `Cc1cccc(-c2[nH]c(CO)nc2-c2ccc3ncnn3c2)n1`: the Retention_time in series [2] is listed as 53.65 min. Besides, the Drug metabolism entry (with Plasma [3]; in series [4]; in series [5]) was “metabolite_detected” each time.

`Cc1cccc(-c2nn(CC(=S)Nc3ccccc3F)cc2-c2ccc3ncnn3c2)n1`: the Ratio IC50 in the series filed under Homo sapiens was found to be 180. Also, the half-inhibitory concentration (IC50) was 5.21 µM in series [1] and 0.029 µM at TGF-beta receptor type-1.

As for `Cc1cccc(-c2[nH]c(CNC(=S)c3ccccc3F)nc2-c2ccc3ncnn3c2)n1`, the Ratio IC50 in the series filed under Homo sapiens came out at 39. Further, the figures for the concentration for half-maximal inhibition (IC50) (in series [1]; on TGF-beta receptor type-1) were 1.05 µM and 0.027 µM, respectively.

`Cc1cccc(-c2nn(CC(=S)Nc3cccc(C#N)c3)cc2-c2ccc3ncnn3c2)n1`: the figures for the Ratio IC50 (in the series filed under Homo sapiens; in series [6]) were 284 and 3, respectively. The values for the IC50 (in [1]; at TGF-beta receptor type-1) were 5.11 µM and 0.018 µM, respectively.

For `Cc1cccc(-c2[nH]c(O)nc2-c2ccc3ncnn3c2)n1`, the Retention_time in [2] is 54.56 min. In addition, the Drug metabolism result in series [5] is “metabolite_detected”.

Regarding `Cc1cccc(-c2nn(CC(=O)Nc3cccc(C#N)c3)cc2-c2ccc3ncnn3c2)n1`, in the series listed under Homo sapiens, the Ratio IC50 is more than 370. The 50% inhibitory concentration (IC50) in [1] was more than 10 µM; on TGF-beta receptor type-1, 0.027 µM.

In the case of `Cc1cccc(-c2nn(CC(=O)Nc3cccc(C(N)=O)c3)cc2-c2ccc3ncnn3c2)n1`, the Ratio IC50 in the series filed under Homo sapiens is more than 278. The IC50 was more than 10 µM in series [1] and 0.036 µM on TGF-beta receptor type-1.

For `Cc1cccc(-c2[nH]c(CNC(=O)c3cccc(C#N)c3)nc2-c2ccc3ncnn3c2)n1`, in the series listed under Homo sapiens, the Ratio IC50 is more than 111. Further, the values for the 50% inhibitory concentration (IC50) (in series [1]; on TGF-beta receptor type-1) were more than 10 µM and 0.09 µM, respectively.

For `Cc1cccc(-c2[nH]c(CNC(=S)c3cccc(C#N)c3)nc2-c2ccc3ncnn3c2)n1`, in the series listed under Homo sapiens, the Ratio IC50 was 41. For the same molecule, the 50% inhibitory concentration (IC50) in series [1] came to 1.49 µM; on TGF-beta receptor type-1, 0.036 µM.

For `Cc1cccc(-c2nn(CC(=O)Nc3ccccc3F)cc2-c2ccc3ncnn3c2)n1`, the Ratio IC50 in the series listed under Homo sapiens was more than 118. The IC50 in [1] was more than 10 µM; on TGF-beta receptor type-1 it was 0.085 µM.

In the series with Plasma [7], `Cc1cccc(-c2[nH]c(C(=O)O)nc2-c2ccc3ncnn3c2)n1` showed a Retention_time of 24.43 min. For the same molecule, the Drug metabolism entry in [4], in series [8] and in [5] was “metabolite_detected” throughout.

In the case of `Cc1cccc(-c2[nH]c(CN)nc2-c2ccc3ncnn3c2)n1`, the Retention_time in [2] is listed as 68.77 min.

`Cc1cccc(-c2[nH]c(C=O)nc2-c2ccc3ncnn3c2)n1` displayed a Retention_time in [9] of 62.37 min. For the same molecule, the Drug metabolism entry (in the series with Plasma [3]; in [4]; in series [8]) was “metabolite_detected” in each case.

For `Cc1cccc(-c2[nH]c(CNc3ccccc3F)nc2-c2ccc3ncnn3c2)n1` [VACTOSERTIB], the Drug metabolism result (in [10]; in series [11]; in series [12]; in [13]; in series [14]; in the series with Plasma [15]) was “metabolite_detected” throughout. The Drug metabolism result (in the series on Plasma [16]; in the series on Plasma [18]; in series [19]; in [20]; in [21]) was “metabolite_detected” throughout. For the same molecule, the Retention_time with Plasma [17] amounted to 71.53 min.

On to `Cc1cccc(-c2[nH]c(CNC(=S)c3cccc(C(N)=O)c3)nc2-c2ccc3ncnn3c2)n1`, for which the Ratio IC50 in the series filed under Homo sapiens amounted to 129. The figures for the IC50 (in series [1]; on TGF-beta receptor type-1) were 2.83 µM and 0.022 µM, respectively.

As to `Cc1cccc(-c2[nH]c(Cc3cccc(C(N)=O)c3)nc2-c2ccc3nccnc3c2)n1`, the Ratio IC50 in the series listed under Homo sapiens stood at 28.

Take `Cc1cccc(-c2[nH]c(CNC(=O)c3cccc(C(N)=O)c3)nc2-c2ccc3ncnn3c2)n1`: the Ratio IC50 in the series filed under Homo sapiens was more than 94. The IC50 in [1] was more than 10 µM; on TGF-beta receptor type-1 it was 0.106 µM.

Turning to `Cc1cccc(-c2[nH]c(CNC(=S)c3ccccc3)nc2-c2ccc3ncnn3c2)n1`, the Ratio IC50 in the series filed under Homo sapiens worked out at 79. In addition, the figures for the IC50 (in [1]; on TGF-beta receptor type-1) were 3.77 µM and 0.048 µM, respectively.

On to `Cc1cccc(-c2[nH]c(CNC(=O)c3ccccc3F)nc2-c2ccc3ncnn3c2)n1`, for which, in the series listed under Homo sapiens, the Ratio IC50 is more than 270. Also, the concentration for half-maximal inhibition (IC50) is more than 10 µM in [1] and 0.037 µM on TGF-beta receptor type-1.

For the origin of these results see ChEMBL document CHEMBL3259570, “4-([1,2,4]Triazolo[1,5-a]pyridin-6-yl)-5(3)-(6-methylpyridin-2-yl)imidazole and -pyrazole derivatives as potent and selective inhibitors of transforming growth factor-β type I receptor kinase” (Bioorg Med Chem, 2014).
